Experimental data reported in ChEMBL document CHEMBL2057204, “Synthesis, biological evaluation, and molecular docking studies of N-((1,3-diphenyl-1H-pyrazol-4-yl)methyl)aniline derivatives as novel anticancer agents” (Bioorg Med Chem, 2012).

Columns and labels:
B16-F10 = assay: Antiproliferative activity against mouse B16F10 cells after 48 hrs by MTT assay; format: functional, cell-based; details: B16-F10, 48 h
Summary of the method: (§1)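 Cells grown to log phase in RPMI 1640 with 10% FBS, diluted to 2 × 10⁴ cells/mL in complete medium and seeded into 96-well plates. Plates held 24 h at 37 °C, 5% CO₂ before compound exposure. After a 4 h incubation, absorbance read at 570 nm on a microplate reader. Three replicate wells per concentration; each assay run at least three times; IC₅₀ reported.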

MCF7 = assay: Antiproliferative activity against human MCF7 cells after 48 hrs by MTT assay; format: functional, cell-based; details: MCF7, 48 h; summary of the method: as §1
[1] = target: Cyclin-dependent kinase 2/cyclin E1 (Homo sapiens, UniProt P24941); assay: Inhibition of CDK2/cyclin E; format: protein-complex assay

| SMILES | IC50 (B16-F10) [µM] | IC50 (MCF7) [µM] | IC50 [1] [µM] |
| --- | --- | --- | --- |
| Cc1ccc(-c2nn(-c3ccccc3)cc2CNc2ccc(Cl)cc2)cc1 | 6.01 | 6.02 | 3.89 |
| Cc1ccc(-c2nn(-c3ccccc3)cc2CNc2ccc(Br)cc2)cc1 | 6.76 | 6.89 | 4.15 |
| Cc1ccc(NCc2cn(-c3ccccc3)nc2-c2ccc(C)cc2)cc1 | 7.38 | 7.26 | 4.55 |
| COc1ccc(-c2nn(-c3ccccc3)cc2CNc2ccc(F)cc2)cc1 | 6.58 | 5.98 | 4.02 |
| COc1ccc(-c2nn(-c3ccccc3)cc2CNc2ccc(Cl)cc2)cc1 | 7.18 | 6.25 | 4.28 |
| COc1ccc(-c2nn(-c3ccccc3)cc2CNc2ccc(Br)cc2)cc1 | 8.06 | 7.02 | 4.96 |
| COc1ccc(-c2nn(-c3ccccc3)cc2CNc2ccc(C)cc2)cc1 | 8.38 | 8.16 | 5.06 |
| Cn1cnc2c(NCc3ccccc3)nc(NCCO)nc21 [OLOMOUCINE] | 105 | 130 |  |

Continued by falling IC50 (B16-F10), values first:

| IC50 (B16-F10) [µM] | IC50 (MCF7) [µM] | IC50 [1] [µM] | SMILES |
| --- | --- | --- | --- |
| 5.98 | 5.38 | 3.02 | Cc1ccc(NCc2cn(-c3ccccc3)nc2-c2ccc(Br)cc2)cc1 |
| 5.67 | 5.88 | 3.6 | Cc1ccc(-c2nn(-c3ccccc3)cc2CNc2ccc(F)cc2)cc1 |
| 5.27 | 5 | 2.78 | Brc1ccc(NCc2cn(-c3ccccc3)nc2-c2ccc(Br)cc2)cc1 |
| 4.29 | 4.15 | 2.56 | Clc1ccc(NCc2cn(-c3ccccc3)nc2-c2ccc(Br)cc2)cc1 |
| 4.18 | 3.96 | 2.36 | Fc1ccc(NCc2cn(-c3ccccc3)nc2-c2ccc(Br)cc2)cc1 |
| 3.48 | 3.11 | 2.08 | Cc1ccc(NCc2cn(-c3ccccc3)nc2-c2ccc(Cl)cc2)cc1 |
| 3.01 | 2.62 | 1.85 | Clc1ccc(-c2nn(-c3ccccc3)cc2CNc2ccc(Br)cc2)cc1 |
| 2.45 | 2.28 | 1.18 | Clc1ccc(NCc2cn(-c3ccccc3)nc2-c2ccc(Cl)cc2)cc1 |
| 2.12 | 1.88 | 0.98 | Fc1ccc(NCc2cn(-c3ccccc3)nc2-c2ccc(Cl)cc2)cc1 |
